Assay outcomes: PubChem BioAssay, several laboratories
L major viab: Leishmania major promastigote growth inhibition, primary screen | Leishmania major promastigotes, resazurin fluorescence viability | inhibition, % at 10 µM | 200,000 compounds, 9% hits | AID 1063, 2008; in the data active = inhibition above about 50%;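 also: promastigotes grown with compound for 44 hours at 28 °C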
PTEN del growth: growth suppression of PTEN-null HCT116, primary screen, cell-based, CellTiter-Glo; HCT116 PTEN-null viability, 60 h; stronger effect = lower value; viability, % at 10 µM; 140,000 compounds, 1.2% hits; AID 827, 2007;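 active = viability at or below a set limit, 4 SD under the median of all tested compounds, cut at about 3.7% in these data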;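 also: PTEN knockout HCT116 line with beta catenin targeted HCT116 as companion control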
bCat KO growth: primary screen for growth suppressors in beta-catenin knockout HCT116 cells (colon tumor, human). viability, % at 10 µM. HCT116 beta-catenin knockout viability, CellTiter-Glo, 60 h; stronger effect = lower value. 140,000 compounds, 1.5% hits;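 active = viability at or under a set limit, the compound median less 4 SD, cut at about 6% in these data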;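 also: 0% = Hyamine 1622 control at 20 µM and 100% = untreated cell control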
Autophagy HCS: autophagy modulators in MEF cells, primary screen, imaging, high-content, MEF GFP-LC3 | MEF GFP-LC3 puncta imaging; test concentration mostly 10 µM | calls only at 10 µM (by protocol) | AID 463193, 2010 | 190,000 compounds, 0.98% hits;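 active = percentage of spot-positive cells more than 3 SD above its plate mean, without a fluorescence outlier flag or 80% toxicity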;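 also: spot-positive cell cutoff set from DMSO-treated cells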
Dynein cargo inh: inhibitors of GR-EGFP nuclear translocation, primary screen, dynein cargo transport inhibitor project, imaging, high-content, 3617.4 mouse cells | test concentration mostly 20 µM; stimulated with dexamethasone, 1 µM; stronger effect = lower value | z-score, hits read low | 220,000 compounds, 0.47% hits | AID 1381, 2008;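 active = plate z-score of nuclear minus cytoplasmic receptor signal below a set negative limit, without overly bright fluorescence or cell loss, cut at about -3.5 in these data, passing the limit was not always enough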;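 also: z-score of nuclear minus cytoplasmic ring GR-EGFP intensity difference per well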
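Also added: dexamethasone, 1.0 µM final. Medium: tet-free, stripped-serum medium. Detection: fixed, Hoechst-stained cells imaged at 10x for EGFP. Read-out: nuclear-to-cytoplasmic GR-EGFP distribution per well. Times: induction 48 h, compound 1 h, agonist 30 min.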
An asterisk follows results filed as active; i = inactive; nt = no result given; + = active, no number. Sampled rows, rich in hits. Any-hit rate of the full collection: about 9.2%.

SMILES	L major viab	PTEN del growth	bCat KO growth	Autophagy HCS	Dynein cargo inh
O=S(=O)(c1ccc(F)cc1)N1CCC(N2CCCC2)CC1	43.5	98.6	96.7	i	-0.349
COc1ccc2nc(NC(=O)C(NS(=O)(=O)c3cccs3)C(C)C)sc2c1 (stereo not drawn)	88.8*	92.5	91.0	i	2.05
COC(C)(C)[C@H](O)COc1c2ccoc2cc2oc(=O)ccc12	-0.5	0.7*	0.6*	i	1.29
CCCCOc1ccc(C(=O)C(CN2CCOCC2)c2ccccc2)cc1 (stereo not drawn)	100.5*	2.0*	1.9*	+	-2.32
Cc1nnc(NC(=O)C2c3ccccc3Oc3ccccc32)s1	-1.7	86.2	72.7	i	0.302
CCC(C)C(NC(C)=O)C(=O)NC(=O)NC(c1ccccc1)c1ccccc1 (stereo not drawn)	7.4	83.2	94.6	i	-0.197
CC(C)NC(=O)NC(=O)CSc1nncs1	-3.3	nt	nt	i	-0.687
CCN(CC)S(=O)(=O)c1ccc(N/N=C/c2cc(OC)ccc2O)nc1	91.8*	4.8	2.7*	i	0.763
COCCNC(=O)c1onc(CCl)c1C(=O)OC	92.2*	90.3	89.7	i	0.601
CCCCNC(=S)Nc1ccccc1Cc1ccccc1	11.5	nt	nt	i	1.98
COc1ccc(/C=N/NC(=O)c2ccc(O)cc2O)cc1CSc1ccccn1	-11.5	78.2	83.4	i	-0.276
O=C(O)COCC(=O)NCc1csc2ccccc12	nt	nt	nt	nt	0.759
COc1ccc(NC(=O)C(=O)NCCC2=CCCCC2)c(OC)c1	54.6*	95.0	98.6	i	0.271
Cc1[nH]c2ccccc2c1C(=O)CN1CCCCC1CCO (stereo not drawn)	2.8	87.2	75.7	i	-0.0958
Cc1cc2n(n1)C(c1ccc3c(c1)OCO3)Nc1c(C)cccc1-2 (stereo not drawn)	98.8*	86.8	90.5	i	-0.43
O=C(O)c1ccc(COc2ccccc2/C=C2\NC(=O)N(Cc3ccccc3F)C2=O)cc1	-3.0	nt	nt	i	-0.888
Cc1cc(C)c(NC(=O)Cn2c([N+](=O)[O-])cnc2C)c(C)c1	nt	nt	nt	nt	-0.0415
CN1C2C=C(N(CCc3c[nH]c4ccccc34)C(=O)c3ccc(Cl)cc3)CC1CC2 (stereo not drawn)	100.6*	36.1	46.0	i	0.47
CCCc1nnc(NC(=O)CCC(=O)NC2CCCc3ccccc32)s1 (stereo not drawn)	6.8	99.4	92.1	i	0.865
CC1=C(C#N)c2nc(N)c(C#N)c(C)c2/C1=C\c1ccc(C)cc1	100.2*	1.9*	3.2*	+	1.78
CCC(=O)N1CCN(c2ccc(NC(=S)NC(=O)C(C)C)cc2)CC1	-4.6	nt	nt	+	0.279
O=C(Nc1ccc(-c2noc(CCc3ccccc3)n2)cc1)c1cccnc1	50.1*	85.5	77.9	i	-0.951
Cc1ccc(C)c(/C=N/Nc2ccccn2)c1	17.3	nt	nt	i	0.4
Cc1cc(C)n(CCNc2nc3nonc3nc2N2CCCCC2)n1	5.9	nt	nt	i	-0.476
O=C(Nc1ccc2c(c1)OCO2)N1CCC(CO)(CC2CCCCO2)CC1 (stereo not drawn)	-0.7	nt	nt	i	0.0168
SMILES	L major viab	PTEN del growth	bCat KO growth	Autophagy HCS	Dynein cargo inh
Nc1cccc(CCc2nc3cc4ccccc4cc3[nH]2)c1	97.1*	15.7	13.1	i	-0.596
CC(C)Cc1nnc(NC(=O)CCC(=O)NC2CCCc3ccccc32)s1 (stereo not drawn)	96.2*	99.9	83.3	i	-0.769
CC(=O)C1=NOC(CNC(=O)c2c(-c3ccccc3Cl)noc2C)C1 (stereo not drawn)	-2.5	95.2	111.0	i	-0.528
CC1CCCC(NC(=O)COC(=O)c2ccccc2[N+](=O)[O-])C1C (stereo not drawn)	2.7	nt	nt	+	0.0947
COc1ccc(-c2c(C)n([O-])c3c([n+]2=O)CCCC3)cc1OC	-7.8	nt	nt	+	-0.254
COc1ccc2c(Cl)c(C(=O)N/N=C/c3c(C)[nH]c4ccccc34)sc2c1	100.3*	62.0	73.8	i	-0.673
N=c1c2c(n(Cc3ccc(F)cc3)c3c1CCC3)CCC2	99.7*	21.4	16.0	i	-0.637
CCOC(=O)c1c(C(=O)OCC)c(C)n(CCc2ccc(OC)c(OC)c2)c1C	2.2	97.9	86.4	i	0.0246
O=C(NCC1CCCO1)C(c1ccc(N2CCOCC2)cc1)N(C(=O)Cn1nnc2ccccc21)c1ccccc1F (stereo not drawn)	-2.7	nt	nt	i	-0.365
O=C1COc2ccc(C(=O)COc3ccc([N+](=O)[O-])cc3)cc2N1	nt	nt	nt	nt	-1.45
S=C(Nc1ccc2c(c1)OCO2)NC1CCN(Cc2ccccc2)CC1	97.5*	82.2	75.6	i	-0.509
Cc1onc(-c2ccc(Cl)cc2)c1-c1ccnc(SCC(=O)Nc2cc(Cl)cc(Cl)c2)n1	nt	nt	nt	nt	-0.92
O=C(NCCCc1nc2ccccc2[nH]1)c1cccs1	-5.2	nt	nt	i	-0.877
O=C(CSc1cccc[n+]1[O-])N1CCc2ccccc21	nt	nt	nt	nt	0.502
COc1ccc2cc(C)c3nnc(SCC(=O)Nc4nc(-c5ccccc5)cs4)n3c2c1	-0.1	22.0	17.9	+	0.138
O=C(CSc1nnc(-c2ccc(S(=O)(=O)N3CCCC3)cc2)o1)N1CCCC1	0.5	nt	nt	i	0.884
COc1ccc(-c2cc(N)n(S(=O)(=O)c3ccc(F)cc3)n2)cc1OC	51.1*	87.2	83.4	i	2.2
OCC1(Cc2ccccc2C(F)(F)F)CCN(Cc2ccccc2)CC1	81.4*	nt	nt	i	0.48
CCOc1cccc2cc(C(=O)N3CCc4ccccc43)c(=O)oc12	-7.1	87.8	89.8	i	-0.43
CN(C)c1cc[n+](CC(=O)Nc2ccc(OC(F)F)cc2)cc1	nt	nt	nt	nt	1.95
CCOC(=O)C1=NOC(CN(c2ccccc2)S(=O)(=O)c2ccc(Cl)cc2)C1 (stereo not drawn)	-1.2	nt	nt	i	0.159
CCOc1ccc(C(O)C(CN2CCOCC2)c2ccccc2)cc1 (stereo not drawn)	84.2*	94.3	79.0	i	1.74
COc1ccc(CCNC(=O)C(C(=O)c2ccccc2)n2cc(Cl)ccc2=O)cc1OC (stereo not drawn)	54.8*	95.2	90.2	i	-0.088
CCOC(=O)C1(CCCc2ccccc2)CCN(C(=O)CCN2CCCCC2=O)CC1	-5.5	nt	nt	i	0.286
CN(c1ccccc1)S(=O)(=O)c1ccc(NC(=S)NC(=O)c2ccccc2)cc1	100.0*	96.5	78.9	i	-0.103
COCCn1nnnc1CN(CCc1ccccc1)Cc1cc2ccc(C)cc2[nH]c1=O	100.3*	87.2	74.1	i	-0.504
N#Cc1ccc(S(=O)(=O)NC2CCN(Cc3ccccc3)CC2)cc1	nt	nt	nt	nt	-1.14
FC(F)(F)c1ccccc1NC(=S)NC1CCN(Cc2ccccc2)CC1	75.9*	nt	nt	+	0.0298
O=C(O)c1nn(CCSc2ccccc2F)c(=O)c2ccccc12	nt	nt	nt	nt	0.137
